From the array DNA melting data of Ke et al. (doi:10.1101/2024.01.08.574731)

How the values were obtained:
[1] = folding enthalpy; higher = less favourable; fluorescence melt of hairpins on a sequencing array, two-state fit; details: sodium 0.088 M
Procedure, shortened: (§1)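 With Cy3 and quencher oligos annealed, library hairpins on a sequenced MiSeq flow cell were imaged for Cy3 fluorescence in 50 mM Na-HEPES pH 8.0, 25 mM NaCl, in 2.5 °C steps up to 60 °C. Melting temperature and folding enthalpy were derived from bootstrapped two-state fits of signals normalised to pre-quench Cy3 and to control constructs. Four replicates were combined by inverse variance, with fitted temperatures raised by 9.35 °C to match UV melts.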

[2] = melting temperature; fluorescence melt of hairpins on a sequencing array, two-state fit, raised by 9.35 °C to match UV melts; details: sodium 0.088 M
Procedure, shortened: as §1

| Sequence | folding enthalpy [1] | Tm [2] |
| --- | --- | --- |
| GCAATGCGAAAGCAGAGC ((..(((....)))..)) | -19.5 kcal/mol | 55 °C |
| GCGTCGGGAAACTGGCGC (((.(.(....).).))) | -37.1 kcal/mol | 53.2 °C |
| GACGGGCGAAAGCCTGTC (((.(((....))).))) | -26.2 kcal/mol | 67.3 °C |
| GCATAGGAAACTATGC ((((((....)))))) | -35.4 kcal/mol | 53.7 °C |
| GAATGCGGAAACGTATTC ((((.((....)).)))) | -35.2 kcal/mol | 47.6 °C |
| GGTAGTGGAAACACTACC (((((((....))))))) | -46.8 kcal/mol | 62.9 °C |
| GATCGATAACTCGATC ((((((....)))))) | -36.3 kcal/mol | 49.3 °C |
| GTGGCAGGAAACCACCAC ((((..(....)..)))) | -22.5 kcal/mol | 35 °C |
| GTGGTCGAAAGACCGCAC ((((((....)))..))) | -11.6 kcal/mol | 55.6 °C |
| GTTACGGGAAACCGTAGC (.(((((....))))).) | -18.3 kcal/mol | 48.5 °C |
| GGGATCCGAAAGGACCC (((.(((....)))))) | -36.5 kcal/mol | 55.7 °C |
| GCGGAGGGAAACCTCTGC ((.((((....)))).)) | -40.3 kcal/mol | 58.2 °C |
| GGGCTCGAAAGAGACCCC ((((((....)))..))) | -12.7 kcal/mol | 63.8 °C |
| GCTCTAGGAAACTGGAGC ((((.((....)).)))) | -35.8 kcal/mol | 49.6 °C |
| GGGACTGGAAACAATCCC ((((.((....)).)))) | -27.6 kcal/mol | 37.9 °C |
| CGTATCGGAAACGAACG (((.(((....)))))) | -24.5 kcal/mol | 36.2 °C |
| GATCATTCGAATGATC ((((((....)))))) | -46.8 kcal/mol | 50.5 °C |
| GACGAGCGAAAGCTTGTC (((.(((....))).))) | -36.8 kcal/mol | 61.2 °C |
| GGTATAGGAAACTATACC (((((((....))))))) | -42.4 kcal/mol | 52.1 °C |
| GCTAGGCGAAAGCTCAGC (((..((....))..))) | -19.6 kcal/mol | 42.9 °C |
| GCGCAGCGAAAGCTTTGC ((..(((....)))..)) | -6.59 kcal/mol | 38.8 °C |
| GATCAGGCGCCTGATC ((((((....)))))) | -52.1 kcal/mol | 60.8 °C |
| GAACGGCGAAAGCCCTTC (((.(((....))).))) | -12.4 kcal/mol | 32.8 °C |

| Sequence | folding enthalpy [1] | Tm [2] |
| --- | --- | --- |
| GATCCGAGCCGGATC ((((((...)))))) | -44.5 kcal/mol | 56.3 °C |
| GATCTTACCAAGATC ((((((...)))))) | -33 kcal/mol | 45.6 °C |
| GGAAGTCGAAAGACGTCC (((.(((....))).))) | -23.7 kcal/mol | 52.2 °C |
| GAGGTCCCGAAAGGGCTC (((..(((....)))))) | -13.7 kcal/mol | 37.6 °C |
| GCAGGCGAAAGCCGGTGC ((((((....)))..))) | -14.5 kcal/mol | 53.8 °C |
| GTTGTAGCGAAAGCTAAC (((..(((....)))))) | -23 kcal/mol | 48.1 °C |
| GACACAGAAATGTGTC ((((((....)))))) | -28.5 kcal/mol | 56.5 °C |
| GTTGGCGAAAGCCTAAC ((((((....))).))) | -12.8 kcal/mol | 43.4 °C |
| GCAAGGCGAAAGCCTAGC ((.((((....)))).)) | -18.4 kcal/mol | 61.7 °C |
| GATCATATGGATGATC ((((((....)))))) | -28.1 kcal/mol | 46.1 °C |
| GAGAGGCCGAAAGGCCTC (((..(((....)))))) | -7.49 kcal/mol | 65.9 °C |
| GCTCTGGGAAACTAGAGC (((((.(....).))))) | -51 kcal/mol | 49.7 °C |
| GAGCCGCGAAAGCGCTC (((.(((....)))))) | -16.7 kcal/mol | 58.9 °C |
| GACCAGGGAAACCTGACC (..((((....))))..) | -10 kcal/mol | 30.1 °C |
| GATCTTAACCAAGATC ((((((....)))))) | -33.7 kcal/mol | 42.9 °C |
| GATCGGCGCACCGATC ((((((....)))))) | -37.4 kcal/mol | 59.9 °C |
| GATCCAAATATGGATC ((((((....)))))) | -34.1 kcal/mol | 49.4 °C |
| GTATCCGAAAGGACTTAC ((((((....)))..))) | -11.4 kcal/mol | 28.6 °C |
| GGTCGCGAAAGCGGGACC ((((((....)))..))) | -18.9 kcal/mol | 52.1 °C |
| GGAACCGGAAACGGCTCC (((.(((....))).))) | -28.5 kcal/mol | 50 °C |
| GATCCGTGCGCGGATC ((((((....)))))) | -48.4 kcal/mol | 65 °C |
| GATCCTTCCTAGGATC ((((((....)))))) | -44.7 kcal/mol | 52.1 °C |
| GAAGAGCGAAAGCTATTC (((.(((....))).))) | -31 kcal/mol | 50 °C |
